ChEMBL document CHEMBL1671684, “In vitro resistance profile of the hepatitis C virus NS3/4A protease inhibitor TMC435” (Antimicrob Agents Chemother, 2010)
pEC50: −log10 of the molar value.

What was measured:
[1] = tested on: Hepatitis C virus; assay: Antiviral activity against Hepatitis C virus subtype 1b expressing WT NS3 infected in HuH7 cells after 48 hrs by luciferase reporter assay; type: functional, organism-based, Hepacivirus hominis; conditions: genotype 1b, Huh-7, 48 h
How it was run: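 Huh7-lunet cells were electroporated with 10 μg wild-type genotype 1b subgenomic replicon RNA (clone ET; luciferase reporter; E1202G, T1280I, K1846T). They were seeded at 4,000 cells/well over a nine-point compound dilution series. After 48 h at 37°C, 5% CO2, luciferase reagent was added 1:1, followed by 10–20 min in the dark and a luminescence read. EC50 is the median of individual-experiment EC50s.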

[2] = tested on: Hepatitis C virus; assay: Antiviral activity against Hepatitis C virus subtype 1b expressing NS3 V36M mutant infected in HuH7 cells after 48 hrs by luciferase reporter assay; type: functional, organism-based, Hepacivirus hominis; conditions: genotype 1b, Huh-7, 48 h
How it was run: (§1)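 Genotype 1b con1 subgenomic bicistronic replicon (clone ET) with luciferase reporter and adaptive mutations E1202G, T1280I, K1846T, carrying site-directed NS3 single or double mutations. 10 μg wild-type or mutant replicon RNA electroporated into Huh7-lunet cells, seeded 4,000 cells/well over a nine-point inhibitor dilution series, 48 h at 37°C, 5% CO2, then luminescence read. EC50 taken as median of individual experiments; fold change relative to parental replicon EC50.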

[3] = tested on: Hepatitis C virus; assay: Antiviral activity against Hepatitis C virus subtype 1b expressing NS3 F43I mutant infected in HuH7 cells after 48 hrs by luciferase reporter assay; type: functional, organism-based, Hepacivirus hominis; conditions: genotype 1b, Huh-7, 48 h; how it was run: as §1
[4] = tested on: Hepatitis C virus; assay: Antiviral activity against Hepatitis C virus subtype 1b expressing NS3 F43V mutant infected in HuH7 cells after 48 hrs by luciferase reporter assay; type: functional, organism-based, Hepacivirus hominis; conditions: genotype 1b, Huh-7, 48 h; how it was run: as §1
[5] = tested on: Hepatitis C virus; assay: Antiviral activity against Hepatitis C virus subtype 1b expressing NS3 T54A mutant infected in HuH7 cells after 48 hrs by luciferase reporter assay; type: functional, organism-based, Hepacivirus hominis; conditions: genotype 1b, Huh-7, 48 h; how it was run: as §1
[6] = tested on: Hepatitis C virus; assay: Antiviral activity against Hepatitis C virus subtype 1b expressing NS3 Q80H mutant infected in HuH7 cells after 48 hrs by luciferase reporter assay; type: functional, organism-based, Hepacivirus hominis; conditions: genotype 1b, Huh-7, 48 h; how it was run: as §1
[7] = tested on: Hepatitis C virus; assay: Antiviral activity against Hepatitis C virus subtype 1b expressing NS3 Q80K mutant infected in HuH7 cells after 48 hrs by luciferase reporter assay; type: functional, organism-based, Hepacivirus hominis; conditions: genotype 1b, Huh-7, 48 h; how it was run: as §1
[8] = tested on: Hepatitis C virus; assay: Antiviral activity against Hepatitis C virus subtype 1b expressing NS3 R155Q mutant infected in HuH7 cells after 48 hrs by luciferase reporter assay; type: functional, organism-based, Hepacivirus hominis; conditions: genotype 1b, Huh-7, 48 h; how it was run: as §1
[9] = tested on: Hepatitis C virus; assay: Antiviral activity against Hepatitis C virus subtype 1b expressing NS3 R155K mutant infected in HuH7 cells after 48 hrs by luciferase reporter assay; type: functional, organism-based, Hepacivirus hominis; conditions: genotype 1b, Huh-7, 48 h; how it was run: as §1
[10] = tested on: Hepatitis C virus; assay: Antiviral activity against Hepatitis C virus subtype 1b expressing NS3 A156V mutant infected in HuH7 cells after 48 hrs by luciferase reporter assay; type: functional, organism-based, Hepacivirus hominis; conditions: genotype 1b, Huh-7, 48 h; how it was run: as §1
[11] = tested on: Hepatitis C virus; assay: Antiviral activity against Hepatitis C virus subtype 1b expressing NS3 D168E mutant infected in HuH7 cells after 48 hrs by luciferase reporter assay; type: functional, organism-based, Hepacivirus hominis; conditions: genotype 1b, Huh-7, 48 h; how it was run: as §1
[12] = tested on: Hepatitis C virus; assay: Antiviral activity against Hepatitis C virus subtype 1b expressing NS3 D168V mutant infected in HuH7 cells after 48 hrs by luciferase reporter assay; type: functional, organism-based, Hepacivirus hominis; conditions: genotype 1b, Huh-7, 48 h; how it was run: as §1
[13] = tested on: Hepatitis C virus; assay: Antiviral activity against Hepatitis C virus subtype 1b expressing NS3 D168I mutant infected in HuH7 cells after 48 hrs by luciferase reporter assay; type: functional, organism-based, Hepacivirus hominis; conditions: genotype 1b, Huh-7, 48 h; how it was run: as §1
[14] = tested on: Hepatitis C virus; assay: Antiviral activity against Hepatitis C virus subtype 1b expressing NS3 V170T mutant infected in HuH7 cells after 48 hrs by luciferase reporter assay; type: functional, organism-based, Hepacivirus hominis; conditions: genotype 1b, Huh-7, 48 h; how it was run: as §1
[15] = tested on: Hepatitis C virus; assay: Antiviral activity against Hepatitis C virus subtype 1b expressing NS3 F43S and Q80R mutant infected in HuH7 cells after 48 hrs by luciferase reporter assay; type: functional, organism-based, Hepacivirus hominis; conditions: genotype 1b, Huh-7, 48 h; how it was run: as §1
[16] = tested on: Hepatitis C virus; assay: Antiviral activity against Hepatitis C virus subtype 1b expressing NS3 F43S and D168E mutant infected in HuH7 cells after 48 hrs by luciferase reporter assay; type: functional, organism-based, Hepacivirus hominis; conditions: genotype 1b, Huh-7, 48 h; how it was run: as §1
[17] = tested on: Hepatitis C virus; assay: Antiviral activity against Hepatitis C virus subtype 1b expressing NS3 Q80K and R155K mutant infected in HuH7 cells after 48 hrs by luciferase reporter assay; type: functional, organism-based, Hepacivirus hominis; conditions: genotype 1b, Huh-7, 48 h; how it was run: as §1
[18] = tested on: Hepatitis C virus; assay: Antiviral activity against Hepatitis C virus subtype 1b expressing NS3 Q80R and R155K mutant infected in HuH7 cells after 48 hrs by luciferase reporter assay; type: functional, organism-based, Hepacivirus hominis; conditions: genotype 1b, Huh-7, 48 h; how it was run: as §1
[19] = tested on: Hepatitis C virus; assay: Antiviral activity against Hepatitis C virus subtype 1b expressing NS3 Q80R and D168E mutant infected in HuH7 cells after 48 hrs by luciferase reporter assay; type: functional, organism-based, Hepacivirus hominis; conditions: genotype 1b, Huh-7, 48 h; how it was run: as §1
[20] = tested on: Hepatitis C virus; assay: Antiviral activity against Hepatitis C virus subtype 1b expressing NS3 Q80R and D168A mutant infected in HuH7 cells after 48 hrs by luciferase reporter assay; type: functional, organism-based, Hepacivirus hominis; conditions: genotype 1b, Huh-7, 48 h; how it was run: as §1
[21] = tested on: Hepatitis C virus; assay: Ratio of EC50 for Hepatitis C virus subtype 1b expressing NS3 V36 M mutant to EC50 for Hepatitis C virus subtype 1b expressing WT NS3 infected in HuH7 cells after 48 hrs by luciferase reporter assay; type: functional, Hepacivirus hominis, genotype 1b, Huh-7
How it was run: (§2)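 Transient replicon assay: site-directed single or multiple NS3 mutations engineered into genotype 1b (con1, clone ET) subgenomic bicistronic replicon with luciferase reporter and adaptive mutations E1202G, T1280I, K1846T. Huh7-lunet cells electroporated with 10 μg wild-type or mutant replicon RNA, seeded 4,000 cells/well with nine-point inhibitor dilution; 48 h, 37°C, 5% CO2; luminescence read-out. EC50 as median of individual experiments; fold change versus parental replicon EC50.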

[22] = tested on: Hepatitis C virus; assay: Ratio of EC50 for Hepatitis C virus subtype 1b expressing NS3 F43S mutant to EC50 for Hepatitis C virus subtype 1b expressing WT NS3 infected in HuH7 cells after 48 hrs by luciferase reporter assay; type: functional, Hepacivirus hominis, genotype 1b, Huh-7; how it was run: as §2
[23] = tested on: Hepatitis C virus; assay: Ratio of EC50 for Hepatitis C virus subtype 1b expressing NS3 T54A mutant to EC50 for Hepatitis C virus subtype 1b expressing WT NS3 infected in HuH7 cells after 48 hrs by luciferase reporter assay; type: functional, Hepacivirus hominis, genotype 1b, Huh-7; how it was run: as §2
[24] = tested on: Hepatitis C virus; assay: Ratio of EC50 for Hepatitis C virus subtype 1b expressing NS3 Q80K mutant to EC50 for Hepatitis C virus subtype 1b expressing WT NS3 infected in HuH7 cells after 48 hrs by luciferase reporter assay; type: functional, Hepacivirus hominis, genotype 1b, Huh-7; how it was run: as §2
[25] = tested on: Hepatitis C virus; assay: Ratio of EC50 for Hepatitis C virus subtype 1b expressing NS3 R155M mutant to EC50 for Hepatitis C virus subtype 1b expressing WT NS3 infected in HuH7 cells after 48 hrs by luciferase reporter assay; type: functional, Hepacivirus hominis, genotype 1b, Huh-7; how it was run: as §2
[26] = tested on: Hepatitis C virus; assay: Ratio of EC50 for Hepatitis C virus subtype 1b expressing NS3 R155Q mutant to EC50 for Hepatitis C virus subtype 1b expressing WT NS3 infected in HuH7 cells after 48 hrs by luciferase reporter assay; type: functional, Hepacivirus hominis, genotype 1b, Huh-7; how it was run: as §2
[27] = tested on: Hepatitis C virus; assay: Ratio of EC50 for Hepatitis C virus subtype 1b expressing NS3 R155T mutant to EC50 for Hepatitis C virus subtype 1b expressing WT NS3 infected in HuH7 cells after 48 hrs by luciferase reporter assay; type: functional, Hepacivirus hominis, genotype 1b, Huh-7; how it was run: as §2
[28] = tested on: Hepatitis C virus; assay: Ratio of EC50 for Hepatitis C virus subtype 1b expressing NS3 A156G mutant to EC50 for Hepatitis C virus subtype 1b expressing WT NS3 infected in HuH7 cells after 48 hrs by luciferase reporter assay; type: functional, Hepacivirus hominis, genotype 1b, Huh-7; how it was run: as §1
[29] = tested on: Hepatitis C virus; assay: Ratio of EC50 for Hepatitis C virus subtype 1b expressing NS3 A156V mutant to EC50 for Hepatitis C virus subtype 1b expressing WT NS3 infected in HuH7 cells after 48 hrs by luciferase reporter assay; type: functional, Hepacivirus hominis, genotype 1b, Huh-7; how it was run: as §1
[30] = tested on: Hepatitis C virus; assay: Ratio of EC50 for Hepatitis C virus subtype 1b expressing NS3 Q80R and R155K mutant to EC50 for Hepatitis C virus subtype 1b expressing WT NS3 infected in HuH7 cells after 48 hrs by luciferase reporter assay; type: functional, Hepacivirus hominis, genotype 1b, Huh-7; how it was run: as §2

Structure (SMILES) | pEC50 [1] | pEC50 [2] | pEC50 [3] | pEC50 [4] | pEC50 [5] | pEC50 [6] | pEC50 [7] | pEC50 [8] | pEC50 [9] | pEC50 [10] | pEC50 [11] | pEC50 [12] | pEC50 [13] | pEC50 [14] | pEC50 [15] | pEC50 [16] | pEC50 [17] | pEC50 [18] | pEC50 [19] | pEC50 [20] | further results
CC(C)(C)NC(=O)N[C@H](C(=O)N1C[C@H]2[C@@H]([C@H]1C(=O)NC(CC1CCC1)C(=O)C(N)=O)C2(C)C)C(C)(C)C (stereo not given in full) [BOCEPREVIR] | 6.83 | 6.66 | 6.62 | 6.28 | 6.57 | 7.11 | 7.03 | 6.76 | 6.13 | 5.01 | 7.16 | 7.08 | 6.55 | 6.68 | 5.81 | 6.38 | 5.97 | 6.17 | 7.21 | 6.95 | Ratio EC50 [21]: 1.8; Ratio EC50 [22]: 5.2; Ratio EC50 [23]: 2.1; Ratio EC50 [24]: 0.8; Ratio EC50 [25]: 5.7; Ratio EC50 [26]: 1.4; Ratio EC50 [27]: 51; Ratio EC50 [28]: 2.1; Ratio EC50 [29]: 75; Ratio EC50 [30]: 2.7
COc1ccc2c(O[C@@H]3C[C@H]4C(=O)N[C@]5(C(=O)O)C[C@H]5/C=C\CCCCC[C@H](NC(=O)OC5CCCC5)C(=O)N4C3)cc(-c3csc(NC(C)C)n3)nc2c1 [CILUPREVIR] | 9.10 | 8.62 | 9.40 | 9.40 | 9.15 | 8.92 | 9.00 | 6.61 | 6.31 | 5.82 | 7.40 | 5.74 | 4.68 | 8.32 | 9.40 | 8.24 | 6.15 | 6.15 | 7.06 | 5.98 | Ratio EC50 [21]: 1.2; Ratio EC50 [22]: 0.9; Ratio EC50 [23]: 0.6; Ratio EC50 [24]: 0.9; Ratio EC50 [25]: 68; Ratio EC50 [26]: 242; Ratio EC50 [27]: 562; Ratio EC50 [28]: 12; Ratio EC50 [29]: 2085; Ratio EC50 [30]: 772
